Assay outcomes: PubChem, several laboratories
An excerpt weighted towards active compounds, which were near 4.1% of everything screened.
KCNQ1 pot – potentiators or activators of human KCNQ1 potassium channel. CHO-K1 KCNQ1, thallium flux FluxOR fluorescence; active compounds read high. B-score at 10 µM. hit rate 0.35% among 310,000. P51787;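 active = fluorescence ratio B-score, a plate-corrected score, at least three library SD, with initial intensity B-score within 5 SD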
Target sequence (P51787 whole entry, looked up): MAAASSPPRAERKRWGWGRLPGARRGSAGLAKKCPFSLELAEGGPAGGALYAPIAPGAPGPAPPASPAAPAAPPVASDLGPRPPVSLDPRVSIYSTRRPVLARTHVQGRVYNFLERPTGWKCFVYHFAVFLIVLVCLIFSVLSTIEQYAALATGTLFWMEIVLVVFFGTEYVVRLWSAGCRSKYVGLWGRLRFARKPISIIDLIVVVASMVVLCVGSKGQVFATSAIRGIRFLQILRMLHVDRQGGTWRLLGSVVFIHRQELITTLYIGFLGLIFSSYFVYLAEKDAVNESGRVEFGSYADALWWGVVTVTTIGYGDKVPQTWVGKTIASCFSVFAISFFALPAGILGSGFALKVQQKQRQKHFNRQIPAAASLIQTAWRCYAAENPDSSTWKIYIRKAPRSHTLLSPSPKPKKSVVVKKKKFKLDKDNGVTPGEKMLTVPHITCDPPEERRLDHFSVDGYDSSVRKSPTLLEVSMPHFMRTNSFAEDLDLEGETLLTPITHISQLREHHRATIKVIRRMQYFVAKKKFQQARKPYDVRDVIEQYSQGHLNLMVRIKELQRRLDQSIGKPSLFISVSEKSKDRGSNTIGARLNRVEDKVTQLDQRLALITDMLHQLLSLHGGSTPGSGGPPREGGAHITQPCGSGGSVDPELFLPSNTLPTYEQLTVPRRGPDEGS
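Medium – assay buffer, equal DMSO in all wells · Material – CHO-K1 cell line with stable KCNQ1 potassium channel expression · Signal – kinetic FluxOR thallium fluorescence, 10-s 1-Hz baseline, 110-s post-stimulus read · Compound – single concentration per compound, DMSO matched to controls · Schedule – 37 °C overnight plating, 90-min dark dye load, 20-min compound pretreatment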
KCC2 mod – modulates chloride dependent transport by human KCC2. Q9H2X9. KCC2 cells, thallium flux FluoZin-2 fluorescence. B-score of Tl+ flux slope (higher = more flux/activation; lower = inhibition) at 10 µM. hit rate 2.2% among 190,000. AID 1456;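 active = thallium flux slope and its plate-corrected score both differing from the plate sample mean at a set confidence after two filtering rounds, in either direction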;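 note: slope of fluorescence scaled to starting intensity during 10 to 20 s after thallium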
KCNQ1 block – inhibitors of human KCNQ1 potassium channel; hit rate 1.3% among 310,000; CHO-K1 KCNQ1, FluxOR thallium flux fluorescence; active compounds read high; P51787; B-score at 10 µM;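 active = compounds whose thallium flux B-score, printed positive for inhibition, exceeds three library SD while starting fluorescence stays within three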;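 note: channel opened by potassium depolarization with thallium stimulus after 20 min compound exposure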
hERG rescue – shields human hERG channel from block by proarrhythmic agents. Q12809. CHO-hERG, FluxOR thallium flux, dofetilide IC70 present. activation (rescue from dofetilide block), less the hit threshold, % at 10 µM. hit rate 0.51% among 310,000;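 active = activation above the mean of controls blocked by dofetilide plus 5 SD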;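 note: thallium influx through hERG after potassium depolarization seen as dye fluorescence rise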
KCNK3 block – human KCNK3 channel inhibition, primary screen; O14649; CHO-KCNK3 thallium flux, FluxOR fluorescence; active compounds read low; B-score at 10 µM; hit rate 0.84% among 340,000; AID 602410;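 active = B-score under library mean minus 4 SD, starting fluorescence ratio at most library mean plus 5 SD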;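 note: more negative B-score means stronger inhibition of thallium flux through KCNK3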
KCNK9 block – human KCNK9 channel inhibition; HEK293 KCNK9, FluxOR thallium flux fluorescence; active compounds read low; B-score at 10 µM; hit rate 1.2% among 310,000; AID 488922;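 active = ratio B-score over 3 SD below the library mean, with starting fluorescence within 5 SD of its mean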;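 note: negative B-score means less thallium flux so channel inhibition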
* = called active by the depositor.

How did CC(NC(=O)/C=C/c1ccc(Br)cc1)c1ccccc1 (centres undefined) do in these assays?
KCNQ1 pot: inactive; KCC2 mod: -0.59; KCNQ1 block: inactive; hERG rescue: -5; KCNK3 block: inactive; KCNK9 block: inactive

How did O=C(Sc1cccc2cccnc12)c1ccc(F)cc1 do in these assays?
KCC2 mod: 64*

Results for CCc1sc(N(C(=O)Cc2ccccc2)c2ccccc2)nc1-c1ccccc1 ?
KCNQ1 pot: inactive; KCC2 mod: 0.065; KCNQ1 block: inactive; hERG rescue: -13; KCNK3 block: inactive; KCNK9 block: inactive

What do the screens show for `CCC/C=N/NC(=O)c1[nH]c2c([N+](=O)[O-])cccc2c1C`?
KCNQ1 pot: 16*; KCC2 mod: 0.7; KCNQ1 block: inactive; hERG rescue: -6; KCNK3 block: inactive; KCNK9 block: inactive

Results for O=[N+]([O-])c1cc([N+](=O)[O-])c2c(=Nc3ccccc3)n(-c3ccccc3)n(O)c2c1 ?
KCNQ1 pot: inactive; KCC2 mod: -1; KCNQ1 block: 6*; hERG rescue: -29; KCNK3 block: -9.9*; KCNK9 block: inactive

What do the screens show for `Cc1ccc(N2C(=O)c3cccc4c(N5CCN(C)CC5)ccc(c34)C2=O)c2cccnc12`?
KCNQ1 pot: inactive; KCC2 mod: inactive; KCNQ1 block: 9*; hERG rescue: -21; KCNK9 block: inactive

How did Cc1cccc(CNC(=O)c2ccc3c(c2)N(C)CCS3)c1 do in these assays?
KCNQ1 pot: inactive; KCNQ1 block: inactive; hERG rescue: -11; KCNK3 block: inactive; KCNK9 block: inactive

How did CC12c3ccccc3C(c3ccccc31)C1C(=O)N(c3cccnc3)C(=O)C12 (centres undefined) do in these assays?
KCNQ1 pot: inactive; KCC2 mod: 0.015; KCNQ1 block: inactive; hERG rescue: -8; KCNK3 block: inactive; KCNK9 block: -7.6*

What do the screens show for `CCOC(=O)c1cnn(-c2nc(SC)nc3sc4c(c23)CCC4)c1N`?
KCNQ1 pot: inactive; KCC2 mod: -1; KCNQ1 block: inactive; hERG rescue: -14; KCNK3 block: inactive; KCNK9 block: -7.8*

How did N#C/C(=C\c1ccc(O)c(O)c1)C(=O)NCCc1ccccc1 do in these assays?
KCNK3 block: inactive

Results for O=C1c2ccccc2C(O)N1Cc1ccco1 (centres undefined) ?
KCNQ1 pot: inactive; KCC2 mod: 0.21; KCNQ1 block: inactive; hERG rescue: -7; KCNK3 block: inactive; KCNK9 block: inactive

Results for CCc1ccc(NC(=S)Nc2cc(OC)c(NC(=O)C(C)C)cc2OC)cc1 ?
KCNQ1 pot: inactive; KCC2 mod: -2.2; KCNQ1 block: inactive; hERG rescue: -12; KCNK3 block: inactive; KCNK9 block: inactive

How did Cc1ccc(S(=O)(=O)N(Cc2n[nH]c(=S)n2-c2ccccc2)c2cccc(Cl)c2)cc1 do in these assays?
KCNQ1 pot: inactive; KCC2 mod: -0.66; KCNQ1 block: 6*; hERG rescue: -19; KCNK3 block: inactive; KCNK9 block: inactive

What do the screens show for `Cc1ccc(/C=C/C(=O)Nc2ccc([N+](=O)[O-])cc2)o1`?
KCNQ1 pot: inactive; KCNQ1 block: inactive; hERG rescue: -12; KCNK3 block: inactive; KCNK9 block: inactive

What do the screens show for `COc1cc(NC(=O)c2ccccc2)c(OC)cc1NC(=O)CN1CCOCC1`?
KCNQ1 pot: inactive; KCC2 mod: -0.57; KCNQ1 block: inactive; hERG rescue: -13; KCNK3 block: inactive; KCNK9 block: inactive

How did O=C1N(c2ccccc2)C(c2ccc(Cl)cc2)N2CCCN12 (centres undefined) do in these assays?
KCNQ1 pot: inactive; KCC2 mod: 1.1; KCNQ1 block: inactive; hERG rescue: -9; KCNK3 block: inactive; KCNK9 block: inactive

What do the screens show for `CCCN(CCC)C(=O)CSc1nc2c(sc(=S)n2-c2ccc(OCC)cc2)c(=O)[nH]1`?
KCNQ1 pot: inactive; KCC2 mod: -2.1; KCNQ1 block: 7*; hERG rescue: -9; KCNK3 block: inactive; KCNK9 block: inactive

Results for O=C(Nc1ccc(Br)c2ccccc12)c1ccc2ccccc2c1O ?
KCNQ1 pot: inactive; KCC2 mod: -4.9; KCNQ1 block: 7*; hERG rescue: -28; KCNK3 block: inactive; KCNK9 block: inactive

What do the screens show for `Oc1c(C(Nc2ccccn2)c2ccccn2)ccc2cccnc12` (centres undefined)?
KCNQ1 pot: inactive; KCC2 mod: -1; KCNQ1 block: inactive; hERG rescue: -3; KCNK3 block: inactive; KCNK9 block: inactive

What do the screens show for `COc1cc(C(C[N+](=O)[O-])c2c(-c3ccccc3)cc3ccccn23)cc(OC)c1OC` (centres undefined)?
KCNQ1 pot: inactive; KCC2 mod: -0.0097; KCNQ1 block: inactive; hERG rescue: -4; KCNK3 block: inactive; KCNK9 block: -7.9*

How did Cc1nnc(SCC(=O)Nc2ccc(S(=O)(=O)N3CCCC3)cc2)n1N do in these assays?
KCNQ1 pot: inactive; KCC2 mod: 0.00033; KCNQ1 block: inactive; hERG rescue: 36*; KCNK3 block: inactive; KCNK9 block: inactive

What do the screens show for `COc1ccc(OC)c2cc3ccccc3cc12`?
KCNK3 block: -12*

How did O=C(NNC(=O)c1cc2ccccc2o1)c1ccc(F)cc1 do in these assays?
KCNK3 block: inactive

How did O=C(Cn1cnc2c(NCc3ccccc3)ncnc21)NCCc1cc2ccccc2[nH]1 do in these assays?
KCNK3 block: inactive

What do the screens show for `CC(=O)c1ccc2c(c1)c(C#N)c1ccccc1[n+]2[O-]`?
KCNQ1 pot: inactive; KCNQ1 block: 11*; hERG rescue: -23; KCNK3 block: inactive; KCNK9 block: inactive

How did CCOC(=O)C(CC)/C(C)=N/NC(=O)c1ccc([N+](=O)[O-])cc1 (centres undefined) do in these assays?
KCNQ1 pot: inactive; KCC2 mod: 0.87; KCNQ1 block: inactive; hERG rescue: -6; KCNK3 block: inactive; KCNK9 block: inactive

How did O=C(NC1CCCCC1)C(c1ccccc1)N(Cc1ccc2c(c1)OCO2)C(=O)c1cnsn1 (centres undefined) do in these assays?
KCNQ1 pot: inactive; KCC2 mod: 0.13; KCNQ1 block: 6*; hERG rescue: -2; KCNK3 block: inactive; KCNK9 block: inactive

How did Cc1cnc(=O)[nH]c1SCc1ccc([N+](=O)[O-])cc1 do in these assays?
KCNQ1 pot: inactive; KCNQ1 block: inactive; hERG rescue: -8; KCNK3 block: inactive; KCNK9 block: -7.3*
